Legend:
MT4 [1] = experiment: The concentration required to cause a 50% inhibition of cell proliferation was determined in MT-4 cell culture.; assay type: functional; settings: Homo sapiens, read-out: CD50 (the source's name)
Procedure, shortened: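 Uninfected MT-4 cells grown 3 days with compound at 0.001–100 μg/mL, triplicate per dose. Cell concentration and viability read by trypan blue exclusion; CD50 = concentration halving cell proliferation. Values averaged from two independent experiments.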

MT4 [2] = experiment: The concentration required to cause a 50% inhibition of HIV reproduction was determined in MT-4 cell culture for free forms; assay type: functional; settings: Homo sapiens, read-out: ID50 (the source's name)
Procedure, shortened: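 HIV-1 strain GKV-4046 in MT-4 cells (2×10^6/mL, viability >90%), MOI 0.2–0.5; cells in RPMI-1640 with 10% FBS, 37 °C, 5% CO2. Infected cells grown 3 days with free compound at 0.001–100 μg/mL, triplicate per dose. p24 antigen measured by immunoassay; ID50 = concentration halving HIV reproduction; two independent experiments averaged.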

[3] = molecular target: Human immunodeficiency virus type 1 reverse transcriptase (Human immunodeficiency virus 1, UniProt Q72547); experiment: Inhibition of DNA synthesis by HIV reverse transcriptase
MT4 [4] = experiment: The concentration required to cause a 50% inhibition of HIV reproduction was determined in MT-4 cell culture for liposome-entrapped forms.; assay type: functional; settings: Homo sapiens, read-out: ID50 (the source's name)
Procedure, shortened: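 HIV-1 GKV-4046 in MT-4 cells, MOI 0.2–0.5, 3-day culture, p24 immunoassay read-out. Compounds given in phosphatidylcholine liposomes: dry lipid film hydrated with compound in PBS pH 7.0 (1:124 drug/lipid, 1 mM compound), extruded down to 0.1 μm pores (mean 0.16 μm); 40–50% entrapment. ID50 from two independent experiments.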

[5] = Half life period in human blood serum was determined at 37 degrees Centigrade; assay type: ADME, Plasma
Procedure, shortened: (§1)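 Compounds held at 37 °C in human blood serum or in phosphate buffer, pH 7.5. For serum samples, precipitated proteins were spun off after thawing. Remaining material was analysed by RP-18 HPLC with a 0–25% linear gradient of 70% ethanol in 0.05 M triethylammonium bicarbonate (pH 7.5–8.0) over 25 min. Total loaded taken as 100%. Half-lives were averaged from at least three experiments.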

[6] = Half life period in phosphate buffer (pH 7.5) was determined at 37 degrees Centigrade; assay type: ADME; procedure, shortened: as §1

SMILES	CC50 (MT4 [1])	IC50 (MT4 [2])	IC50 [3]	IC50 (MT4 [4])	half-life [5]	half-life [6]
Nc1ncnc2c1ncn2C1C=CC(OCP(=O)(O)OP(=O)(O)OP(=O)(O)COC2C=CC(n3cnc4c(N)ncnc43)C2)C1 (stereo unspecified)	146 µM	6.6 µM	10 µM	–	–	–
Nc1nc2c(ncn2C2C=CC(OCP(=O)(O)OP(=O)(O)OP(=O)(O)O)C2)c(=O)[nH]1 (stereo unspecified)	20.5 µM	7.2 µM	0.3 µM	< 1 µM	–	–
Nc1nc2c(ncn2C2C=CC(OCP(=O)(O)OP(=O)(O)C(Br)(Br)P(=O)(O)OP(=O)(O)COC3C=CC(n4cnc5c(=O)[nH]c(N)nc54)C3)C2)c(=O)[nH]1 (stereo unspecified)	–	–	> 250 µM	–	–	–
Nc1ncnc2c1ncn2C1C=CC(OCP(=O)(O)OP(=O)(O)C(F)(F)P(=O)(O)O)C1 (stereo unspecified)	–	–	25 µM	–	–	–
Nc1ncnc2c1ncn2C1C=CC(OCP(=O)(O)OP(=O)(O)C(F)(F)P(=O)(O)OP(=O)(O)COC2C=CC(n3cnc4c(N)ncnc43)C2)C1 (stereo unspecified)	–	–	20 µM	–	–	–
Nc1nc2c(ncn2C2C=CC(OCP(=O)(O)OP(=O)(O)C(Br)(Br)P(=O)(O)O)C2)c(=O)[nH]1 (stereo unspecified)	–	–	> 200 µM	–	–	–
Nc1nc2c(ncn2C2C=CC(OCP(=O)(O)OP(=O)(O)OP(=O)(O)COC3C=CC(n4cnc5c(=O)[nH]c(N)nc54)C3)C2)c(=O)[nH]1 (stereo unspecified)	56 µM	9 µM	8 µM	–	–	–
Nc1ncnc2c1ncn2C1C=CC(OCP(=O)(O)OP(=O)(O)OP(=O)(O)O)C1 (stereo unspecified)	212 µM	> 10 µM	0.2 µM	–	–	–
Nc1nc2c(ncn2[C@H]2C[C@H](O)[C@@H](COP(=O)(O)OP(=O)(O)OP(=O)(O)O)O2)c(=O)[nH]1 [DEOXYGUANOSINE TRIPHOSPHATE]	–	–	–	–	0.3 h	> 24 h
Nc1ncnc2c1ncn2C1C=CC(OCP(=O)(O)OP(=O)(O)C(Br)(Br)P(=O)(O)O)C1 (stereo unspecified)	> 160 µM	80 µM	> 1000 µM	–	–	–
Nc1ncnc2c1ncn2C1C=CC(OCP(=O)(O)OP(=O)(O)OP(=O)(O)OP(=O)(O)COC2C=CC(n3cnc4c(N)ncnc43)C2)C1 (stereo unspecified)	131 µM	2 µM	2 µM	1.2 µM	–	–
Nc1nc2c(ncn2C2C=CC(OCP(=O)(O)OP(=O)(O)C(F)(F)P(=O)(O)O)C2)c(=O)[nH]1 (stereo unspecified)	144 µM	> 200 µM	25 µM	–	7 h	> 24 h
Nc1nc(O)c2ncn(C3C=CC(OCP(=O)(O)O)C3)c2n1 (stereo unspecified)	> 320 µM	201 µM	–	–	–	–
Cc1cn([C@H]2C=C[C@@H](CO)O2)c(=O)[nH]c1=O [STAVUDINE]	314 µM	0.24 µM	–	–	–	–
Nc1nc(O)c2ncn(C3C=CC(OCP(=O)(O)OP(=O)(O)C(F)(F)P(=O)(O)OP(=O)(O)COC4C=CC(n5cnc6c(O)nc(N)nc65)C4)C3)c2n1 (stereo unspecified)	84 µM	60 µM	15 µM	–	3 h	15 h
Cc1cn([C@H]2C[C@H](N=[N+]=[N-])[C@@H](CO)O2)c(=O)[nH]c1=O [ZIDOVUDINE]	140 µM	0.004 µM	–	–	–	–
Nc1ncnc2c1ncn2C1C=CC(OCP(=O)(O)OP(=O)(O)C(Br)(Br)P(=O)(O)OP(=O)(O)COC2C=CC(n3cnc4c(N)ncnc43)C2)C1 (stereo unspecified)	> 110 µM	5.4 µM	> 200 µM	–	–	–
Nc1nc2c(ncn2C2C=CC(OCP(=O)(O)OP(=O)(O)OP(=O)(O)OP(=O)(O)COC3C=CC(n4cnc5c(=O)[nH]c(N)nc54)C3)C2)c(=O)[nH]1 (stereo unspecified)	> 12 µM	> 12 µM	0.7 µM	0.5 µM	3 h	12 h
